From ChEMBL document CHEMBL1795273, “Curcumin analogues as possible anti-proliferative & anti-inflammatory agents” (Eur J Med Chem, 2011)
Activity calls are given as the source filed them. The rule behind the calls is not given here.

Tests used:
SF-268 [1] = assay: Cytotoxicity against human SF268 cells after 48 hrs by sulforhodamine B assay; assay type: cell-based; settings: sf-268, 48 h
In short: (§1)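 Cells grown in RPMI 1640 with 5% heat-inactivated FCS, 2 mM L-glutamine and antibiotics, 37 °C, 5% CO2; viability >95% by trypan blue. Seeded 5.000-7.500 cells/well and preincubated 24 h. Compounds in DMSO added at 10-fold dilutions (100 to 0.01 µM) for 48 h. Fixed with cold TCA, SRB-stained, absorbance read at 530 nm. GI50, TGI and LC50 derived from three independent experiments, each in triplicate.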

SF-268 [2] = assay: Antiproliferative activity against human SF268 cells after 48 hrs by sulforhodamine B assay; assay type: functional; settings: SF-268, 48 h
In short: (§2)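 Cells grown in RPMI 1640 with 5% heat-inactivated FCS, 2 mM L-glutamine and antibiotics at 37 °C, 5% CO2; viability >95% by trypan blue. Seeded at 5.000-7.500 cells/well and preincubated 24 h. Compound in DMSO added at 10-fold dilutions (100 to 0.01 µM) for 48 h. TCA fixation, SRB staining, absorbance at 530 nm. GI50, TGI and LC50 derived. Three independent experiments, each in triplicate.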

MCF7 [3] = assay: Antiproliferative activity against human MCF7 cells after 48 hrs by sulforhodamine B assay; assay type: functional; settings: MCF7, 48 h; in short: as §2
NCI-H460 [4] = assay: Cytotoxicity against human NCI-H460 cells after 48 hrs by sulforhodamine B assay; assay type: cell-based; settings: nci-h460, 48 h; in short: as §1
[5] = Therapeutic index, ratio of LC50 for human MCF7 cells to GI50 for human MCF7 cells; assay type: cell-based; settings: read-out: TI
In short: (§3)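 Index is LC50/GI50 from the 48 h SRB growth assay (100–0.01 µM, 10-fold dilutions). Where LC50 exceeded 100 µM, the highest concentration tested, it was taken as 100 µM.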

Glycine max = assay: Inhibition of soybean 5LOX assessed as conversion of sodium linoleate to 13-[…] acid at 100 uM
In short: (§4)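 Soybean lipoxygenase (1/9 × 10^-4 w/v in saline) incubated at room temperature with compound in DMSO and 0.1 mM sodium linoleate. Formation of 13-hydroperoxylinoleic acid followed at 234 nm. NDGA reference inhibitor. At least triplicate.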

NCI-H460 [6] = assay: Antiproliferative activity against human NCI-H460 cells after 48 hrs by sulforhodamine B assay; assay type: functional; settings: NCI-H460, 48 h; in short: as §2
[7] = biological target: Aldo-keto reductase family 1 member B1 (Rattus norvegicus) (UniProt P07943); assay: Inhibition of ALR2 in Fischer-344 rat lens at 100 uM; assay type: tissue-based; settings: Lens of camera-type eye
In short: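 Enzyme partially purified from lenses of Fischer-344 rats of both sexes. Lenses homogenized in cold water, spun at 10000 g, 0-4 °C, 15 min; supernatant precipitated at 40% ammonium sulphate saturation and spun again. Compound in 10% aqueous DMSO, tested at 100 µM. D,L-glyceraldehyde substrate; NADPH consumption read at 340 nm. At least triplicate.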

Rattus norvegicus [8] = assay: Antiinflammatory activity in carrageenan-induced Fischer-344 rat paw oedema at 0.01 mmol/kg, ip after 3.5 hrs; assay type: functional; settings: for inhibition in vivo at 10 µmol/kg: Fischer-344, ip
In short: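 Fischer-344 rats (150–200g), both sexes, pregnant females excluded, 6–15 per group. Oedema induced in right hind paw by intradermal 0.1 mL 2% carrageenin in water. Compound given ip with the carrageenin, dissolved in water (HCl salt) or suspended with Tween 80 (bases). Euthanized at 3.5 h. Injected minus uninjected paw weight compared with water-treated controls as % inhibition. Mean of two experiments.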

[9] = Lipophilicity, RM of the compound assessed by RPTLC; assay type: physicochemical
In short: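 Determined by reverse-phase TLC with plates developed in mobile-phase-saturated closed tanks at 24 °C and spots detected under UV. RM = log[(1/Rf) − 1], from 10 individual Rf measurements.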

MCF7 [10] = assay: Cytotoxicity against human MCF7 cells after 48 hrs by sulforhodamine B assay; assay type: cell-based; settings: mcf7, 48 h; in short: as §1
[11] = Therapeutic index, ratio of LC50 for human SF268 cells to GI50 for human SF268 cells; assay type: cell-based, SF-268; settings: read-out: TI; in short: as §3
Rattus norvegicus [12] = assay: Toxicity in Fischer-344 rat assessed as ulcerogenicity at 0.2 mmol/kg, ip; assay type: organism-based; settings: in vivo
[13] = Therapeutic index, ratio of LC50 for human NCI-H460 cells to GI50 for human NCI-H460 cells; assay type: cell-based; settings: read-out: TI; in short: as §3
[14] = Inhibition of soybean 5LOX assessed as conversion of sodium linoleate to 13-[…] acid; design: species or system Glycine max; in short: as §4

Row | Structure (SMILES) | LC50 (SF-268 [1]) [µM] | GI50 (SF-268 [2]) [µM] | TGI (SF-268 [2]) [µM] | GI50 (MCF7 [3]) [µM] | TGI (MCF7 [3]) [µM] | LC50 (NCI-H460 [4]) [µM] | selectivity ratio [5] | inhibition (Glycine max) | GI50 (NCI-H460 [6]) [µM] | TGI (NCI-H460 [6]) [µM] | inhibition [7] | inhibition in vivo at 10 µmol/kg (Rattus norvegicus [8]) [%] | Rm [9] | LC50 (MCF7 [10]) [µM] | selectivity ratio [11] | Activity (Rattus norvegicus [12]) | selectivity ratio [13] | IC50 [14] [µM] | inhibition (Rattus norvegicus [8])
1 | O=C1/C(=C/c2ccccc2)CNC/C1=C\c1ccccc1 | 9.1 | 0.9 | 4.7 | 0.8 | 4.1 | 10.3 | 11.6 | 8% | 2 | 6.1 | 49% | 43 | 0.135 | 9 | 10 | Non-toxic | 5.2 |  | 
2 | Cc1ccc(/C=C2\CNC/C(=C\c3ccc(C)s3)C2=O)s1 | > 100 | 65.2 | > 100 | 80.7 | > 100 | > 100 | 1.2 | inactive | 99.3 | > 100 | inactive | 62 | 0.031 | > 100 | 1.5 | Non-toxic | 1 |  | 
3 | COc1ccc2c(c1)c(CC(=O)O)c(C)n2C(=O)c1ccc(Cl)cc1 [INDOMETHACIN] |  |  |  |  |  |  |  |  |  |  |  | 47 |  |  |  |  |  |  | 
4 | O=C1/C(=C/c2ccc3[nH]ccc3c2)CNC/C1=C\c1ccc2[nH]ccc2c1 | > 100 | > 100 | > 100 | 69.5 | > 100 | > 100 | 1.4 |  | > 100 | > 100 | inactive | 36 | 0.166 | > 100 |  | Non-toxic |  | 410 | 
5 | O=C1/C(=C/c2ccc(OCc3ccc(Br)cc3)cc2)CNC/C1=C\c1ccc(OCc2ccc(Br)cc2)cc1 | > 100 | > 100 | > 100 | 49.9 | 96.8 | > 100 | 2 | 18% | > 100 | > 100 | inactive | 49 | 0.076 | > 100 |  | Non-toxic |  |  | 
6 | O=C1/C(=C/c2c[nH]cn2)CNC/C1=C\c1c[nH]cn1 | > 100 | > 100 | > 100 | > 100 | > 100 | > 100 |  | 36% | > 100 | > 100 | inactive | 11.5 | -0.552 | > 100 |  | Non-toxic |  |  | 
7 | O=C1/C(=C/c2cccs2)CNC/C1=C\c1cccs1 | > 100 | 98.8 | > 100 | > 100 | > 100 | > 100 |  |  | > 100 | > 100 | 45.5% |  | 0.176 | > 100 | 1 | Non-toxic |  | 330 | inactive
8 | O=C1/C(=C/c2c[nH]c3ccccc23)CNC/C1=C\c1c[nH]c2ccccc12 | 8.2 | 3.3 | 5.7 | 3.7 | 6 | 8.7 | 2.2 |  | 3.5 | 6.1 | 27.8% | 33 | 0.597 | 8.2 | 2.5 | Non-toxic | 2.4 | 280 | 
9 | COc1cc(/C=C/C(=O)CC(=O)/C=C/c2ccc(O)c(OC)c2)ccc1O [CURCUMIN] | 61 | 5.1 | 9.2 | 4.7 | 8.3 | 83.4 | 14.2 | 38% | 16.7 | 50.1 | 12% |  |  | 67.2 | 11.9 |  | 5 |  | 
10 | Cc1ccsc1/C=C1\CNC/C(=C\c2sccc2C)C1=O | > 100 | 53.8 | > 100 | 63 | > 100 | > 100 | 1.6 | inactive | 73.2 | > 100 | 56% | 27 | -0.03 | > 100 | 1.9 | Non-toxic | 1.4 |  | 
